Shown are actives, neighbours in structure and some others; about 1.9% of the full set was active somewhere.
SKBR3 24h inh: SK-BR-3 proliferation inhibitors; SK-BR-3 viability, CellTiter-Glo ATP luminescence, 24 h; hits give low values; viability, % at 10 µM; 41,000 tested, 0.47% active; AID 847;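 active = viability at or below the median of all test compounds minus 3 SD, in both replicates if run twice, cut at about 45% in these data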
mHtt clearance: compounds clearing mutant huntingtin protein | HeLa Exon1htt(103Q)mCFP, aggregate imaging; zero = plate's median compound well | inhibition, % at 1.5 µM | 47,000 tested, 0.42% active | AID 853;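 active = inhibition of aggregate fluorescence above about 70%, also judged a hit by eye on the cell image, limit read from the data, passing the limit was not always enough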;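 also: cells exposed to compound for three days before fixation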
HEK293 NFkB inh: lowers PMA/ionomycin-induced NF-kB signal in HEK293 cells | HEK-293 NF-kB luciferase reporter, luminescence | inhibition, % at 3 µM | 62,000 tested, 0.21% active | AID 465;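 active = inhibition above the mean of all tested compounds plus 3 SD, cut at about 40% in these data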
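System: NF-kB luciferase reporter HEK-293 cells | Replication: Single test | Control set: DMSO vs reference inhibitor | Evaluation: % inhibition | Schedule: 1 h pretreatment, 16 h stimulation, 37 °C | Probe or stimulus: PMA with ionomycin | Compound dosing: One dose, 3 µM | Detection: Luciferase luminescence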
Her2 expr inh: inhibitors of human Her2 kinase expression; P04626; HER2 level % of control, % at 10 µM; 65,000 tested, 0.69% active; AID 645; SKBR-3 HER2 protein level, AlphaScreen, 18-24 h; hits give low values;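 active = HER2 level under 5% of the carrier-only control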;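 also: lower value means stronger loss of Her2 protein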
Target sequence (P04626 whole entry, looked up): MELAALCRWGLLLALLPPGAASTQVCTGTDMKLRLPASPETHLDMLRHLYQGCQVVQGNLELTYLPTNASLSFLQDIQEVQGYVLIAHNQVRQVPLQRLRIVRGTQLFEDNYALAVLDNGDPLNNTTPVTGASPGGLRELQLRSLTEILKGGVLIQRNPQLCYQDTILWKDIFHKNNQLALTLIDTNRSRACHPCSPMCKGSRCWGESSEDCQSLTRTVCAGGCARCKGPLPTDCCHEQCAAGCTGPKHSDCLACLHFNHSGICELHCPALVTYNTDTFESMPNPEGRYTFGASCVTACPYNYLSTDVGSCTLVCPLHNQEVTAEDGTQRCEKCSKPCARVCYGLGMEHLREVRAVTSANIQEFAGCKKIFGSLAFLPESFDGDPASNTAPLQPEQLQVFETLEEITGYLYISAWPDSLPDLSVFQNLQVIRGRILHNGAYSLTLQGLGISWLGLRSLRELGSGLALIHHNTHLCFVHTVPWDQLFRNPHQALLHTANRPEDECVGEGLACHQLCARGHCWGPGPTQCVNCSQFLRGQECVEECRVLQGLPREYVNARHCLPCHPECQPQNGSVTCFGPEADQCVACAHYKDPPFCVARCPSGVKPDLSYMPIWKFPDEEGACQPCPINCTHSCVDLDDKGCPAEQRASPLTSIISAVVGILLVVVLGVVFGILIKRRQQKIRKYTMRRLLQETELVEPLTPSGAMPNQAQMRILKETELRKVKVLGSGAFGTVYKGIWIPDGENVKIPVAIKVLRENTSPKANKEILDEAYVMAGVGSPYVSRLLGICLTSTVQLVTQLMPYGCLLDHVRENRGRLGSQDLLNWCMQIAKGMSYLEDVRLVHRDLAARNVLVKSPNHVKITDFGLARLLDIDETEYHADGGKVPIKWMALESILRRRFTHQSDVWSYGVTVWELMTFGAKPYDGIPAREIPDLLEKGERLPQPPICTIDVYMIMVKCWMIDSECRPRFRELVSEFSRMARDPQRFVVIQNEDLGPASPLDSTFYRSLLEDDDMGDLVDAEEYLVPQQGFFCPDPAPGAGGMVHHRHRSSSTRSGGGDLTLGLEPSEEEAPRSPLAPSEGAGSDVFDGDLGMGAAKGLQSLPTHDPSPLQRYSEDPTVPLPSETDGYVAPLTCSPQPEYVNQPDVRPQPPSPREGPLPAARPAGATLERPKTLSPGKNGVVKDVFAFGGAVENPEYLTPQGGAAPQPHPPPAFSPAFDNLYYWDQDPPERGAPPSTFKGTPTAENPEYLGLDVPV
Jurkat tox 60K: cytotoxic compounds reducing Jurkat cell viability | Jurkat E6.1 viability, ATP luminescence, 48 h | inhibition, % at 4 µM | 56,000 tested, 1.2% active | AID 463;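 active = inhibition above the mean inhibition of all tested compounds plus 3 SD, cut at about 28% in these data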
Hits are given with their value; n = inactive; x = no result shown.

SMILES	SKBR3 24h inh	mHtt clearance	HEK293 NFkB inh	Her2 expr inh	Jurkat tox 60K
Cc1[nH]c2ccccc2c1C(=O)COC(=O)C1CCC(=O)N1 (configuration not stated)	x	x	n	-21	n
CCOC(=O)CSc1nc2ccc(N3CCOCC3)cc2c(=O)n1Cc1ccc2c(c1)OCO2	x	x	n	n	x
O=C(Nc1ccc(F)cc1)N1CCN(c2nc3ccccc3s2)CC1	41	n	n	n	n
CSc1ccc(/C=N/n2nnnc2N)cc1	n	x	n	n	n
Cc1noc(C)c1COC(=O)c1cccc(S(=O)(=O)N2CCCCCC2)c1	x	x	n	n	40.0
COC(=O)c1cc2ccsc2n1CC(=O)Nc1cc(Cl)ccc1OC	x	n	n	n	86
CCc1nnc(NC(=O)c2ccc(S(=O)(=O)N(CC)CC)cc2)s1	x	n	n	n	n
CCOC(=O)c1[nH]c2ccc(OC)cc2c1NC(=O)OC	n	n	n	n	n
O=C(c1ccco1)N1CCN(CC2CC3C=CC2C3)CC1 (configuration not stated)	n	n	n	n	n
C1CCN(c2nc(N3CCCCC3)nc(N3CCNCC3)n2)CC1	n	n	n	n	n
CCCOCCOC(=O)c1[nH]c2c(c1C)C(=O)CC(c1cc(OC)ccc1OC)C2 (configuration not stated)	x	x	n	n	n
CCOC(=O)N1CCN(C(=O)CSCc2nc(-c3ccccc3F)oc2C)CC1	x	n	n	n	n
CC(C)(C)n1ncc2c(=O)n(CC(=O)NCc3ccco3)cnc21	x	n	n	n	n
COC(=O)c1c(NC(=O)CSc2n[nH]c(N)n2)sc(C)c1C	x	n	n	n	n
Cc1cc(C)n(C(=O)c2ccc(NC(=O)CC(C)C)cc2)n1	n	90.3	n	n	n
COCc1cc(CN2CCCC2)c(O)c2ncccc12	n	x	n	n	43
COC(=O)CCCC(=O)N1CCOCCN(C(=O)CCCC(=O)OC)CCOCC1	n	n	n	n	n
O=C(Nc1ccccc1)N1CCC(c2nc(-c3ccc(S(=O)(=O)N4CCOCC4)cc3)no2)CC1	n	x	n	n	33
c1cn(CCCNc2ncnc3sc4c(c23)CCC4)cn1	x	x	n	n	n
Oc1c(CN2CCN(c3ccccn3)CC2)cc(Cl)c2cccnc12	n	x	n	n	45
CCSc1nnc(-c2cccnc2)n1-c1ccc(Cl)c(C)c1	x	n	x	x	x
COc1ccc(C(=O)CSc2nnc(Cn3cnc4ccccc43)o2)cc1	n	x	n	n	92
Cn1c(=O)n(C)c2cc(NS(=O)(=O)c3ccc4c(c3)CCCC4)ccc21	n	n	n	n	39.3
C=CCOC(=O)c1[nH]c2c(c1C)C(=O)CC(c1ccco1)C2 (configuration not stated)	x	x	n	n	99.7
COc1ccc(N=CC2=C(Nc3ccc(OC)cc3)c3c(C)nn(-c4ccccn4)c3CC2)cc1	x	n	x	x	x
SMILES	SKBR3 24h inh	mHtt clearance	HEK293 NFkB inh	Her2 expr inh	Jurkat tox 60K
O=C(Nc1ccccc1)c1ccc(S(=O)(=O)NCc2ccco2)cc1	n	x	n	n	n
CN(c1ccccc1)S(=O)(=O)c1ccc(C(=O)Nc2nnc(-c3ccc(F)cc3)o2)cc1	n	n	n	n	n
COc1ccc(CCN(Cc2cc3cc(C)cc(C)c3nc2Cl)C(=O)C2CC2)cc1	x	n	x	x	x
COc1ccc(N(Cc2cc(=O)[nH]c3ccccc23)C(=O)c2ccco2)cc1	44	x	n	n	n
Cc1c(C(=O)N2CCOCC2)[nH]c2c1C(=O)CC(c1ccccc1Cl)C2 (configuration not stated)	n	n	n	n	82.2
COc1ccc(N(CC(=O)Nc2cc(Cl)ccc2OC)S(=O)(=O)c2c(C)noc2C)cc1	n	n	n	n	88
COc1ccc(Nc2ccc3nnc(-c4ccc(Br)cc4)n3n2)cc1	x	n	x	x	x
COC(=O)c1ccc(C)c(NS(=O)(=O)c2ccc(OC)cc2)c1	n	n	x	x	x
O=C(Nc1nccs1)c1ccc(S(=O)(=O)NCC2CCCCC2)cc1	n	n	n	n	37
Cc1nnc(SCC(N)=O)n1CCc1ccccc1	x	71	x	x	x
O=C1CC(Cc2ccc(Cl)cc2)C(=O)N1c1ccncc1 (configuration not stated)	x	n	x	x	x
O=C1CC(Sc2nnnn2C2CCCCC2)C(=O)N1c1ccccc1 (configuration not stated)	x	n	n	-3.2	n
CCOc1ccc(N2C(=O)CN=C2Nc2ccccc2F)cc1	x	96.6	x	x	x
COc1cccc(C(=O)Nc2ncc3c(n2)CC(c2ccc(OC)cc2OC)CC3=O)c1 (configuration not stated)	n	x	n	n	43
COC(=O)c1cc2ccsc2n1CC(=O)Nc1ccc(N(C)C)cc1	x	n	n	n	n
COc1cc(NS(=O)(=O)c2ccc(OC)c(C)c2C)c(OC)cc1Cl	n	x	n	n	79
O=S(=O)(Nc1ccc(-c2nc3cccnc3s2)cc1)c1cccs1	x	x	n	n	n
O=C(Nc1nnc(/N=C/c2ccco2)s1)c1ccc(F)cc1	n	70.6	n	n	n
CCCCN(CCCC)S(=O)(=O)c1ccc(C(=O)Nc2nnc(COC)o2)cc1	n	x	n	-17	n
COc1ccccc1N=c1oc2cc(O)ccc2cc1C(=O)NCC1CCCO1 (configuration not stated)	n	x	n	n	n
Cc1nnc(SCC(=O)c2c(N)n(C)c(=O)n(C)c2=O)n1Cc1ccccc1	x	x	n	-33	n
COc1ccc(OC)c(NC(=O)CN(c2ccc(C)cc2)S(=O)(=O)c2c(C)noc2C)c1	n	x	n	n	n
Cn1c(=O)c2c(SCc3cccc(C(F)(F)F)c3)nc(-c3ccco3)nc2n(C)c1=O	x	x	n	-4.9	n
CCCN1C=CC(=C2C(=O)c3ccccc3C2=O)C=C1	x	x	86	n	n
Cc1ccc(C)n1-c1ccc(N2CCOCC2)cc1	n	97	n	n	n
SMILES	SKBR3 24h inh	mHtt clearance	HEK293 NFkB inh	Her2 expr inh	Jurkat tox 60K
COC(=O)C1C(=O)c2c([nH]c(C(=O)OC3CCCC3)c2C)CC1C (configuration not stated)	x	x	n	n	x
Cc1c(C(=O)OCC(C)C)[nH]c2c1C(=O)CC(c1ccco1)C2 (configuration not stated)	x	n	n	n	99.0
Cc1cc(C)n2nc3nc4c(cc3c2n1)CCCC4	n	x	n	n	x
COC(=O)C1=C(C)N(c2ccc(Cl)c(Cl)c2)C(=O)C1	n	n	n	n	64
CCOC(=O)Cc1csc(NC(=O)COc2ccc(OC)cc2)n1	x	x	n	4.1	n
Cc1ccc(-n2c(SCC(=O)Nc3ccc4c(c3)OCCO4)nnc2-c2ccco2)cc1	x	72	n	n	n
O=C(NCc1cccs1)C1CCN(S(=O)(=O)c2cccc3cccnc23)CC1	x	x	n	n	n
CC(Oc1ccc(Cl)cc1Cl)C(=O)Nc1ccncc1 (configuration not stated)	n	x	n	n	44
Cc1cc(NC(=O)CSc2nc(CCC3CCCC3)nc3ccccc23)no1	n	84.3	n	n	n
CCOC(=O)N1CCC(NC(=O)c2cccc3c2C(=O)N(c2ccc(OC)cc2)C3)CC1	x	n	n	n	n

From PubChem BioAssay
